From ChEMBL document CHEMBL1140158, “Soluble 3',6-substituted indirubins with enhanced selectivity toward glycogen synthase kinase -3 alter circadian period” (J Med Chem, 2008)
Active and inactive are the calls of the source. The calls are words filed in the database; no cut-off is given here.

Assays:
[1] = target: T1, Glycogen synthase kinase-3 (Homo sapiens, UniProt P49840+P49841); assay: Inhibition of GSK3-mediated beta-catenin phosphorylation in human SH-SY5Y cells in presence of MG132 by ELISA
T1 sequence (P49840 whole entry, looked up): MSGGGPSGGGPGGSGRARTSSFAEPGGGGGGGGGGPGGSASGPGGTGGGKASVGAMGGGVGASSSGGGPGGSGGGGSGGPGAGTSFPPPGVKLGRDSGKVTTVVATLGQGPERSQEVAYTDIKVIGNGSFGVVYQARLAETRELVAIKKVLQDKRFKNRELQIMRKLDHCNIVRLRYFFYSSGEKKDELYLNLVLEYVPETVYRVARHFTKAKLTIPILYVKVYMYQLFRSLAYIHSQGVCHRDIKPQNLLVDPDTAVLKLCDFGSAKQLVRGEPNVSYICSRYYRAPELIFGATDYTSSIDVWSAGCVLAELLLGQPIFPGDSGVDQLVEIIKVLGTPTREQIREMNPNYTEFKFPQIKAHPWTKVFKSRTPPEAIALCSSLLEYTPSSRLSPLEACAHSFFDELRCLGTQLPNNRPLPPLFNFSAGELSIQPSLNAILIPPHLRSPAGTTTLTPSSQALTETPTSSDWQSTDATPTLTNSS
T1 sequence (P49841 whole entry, looked up): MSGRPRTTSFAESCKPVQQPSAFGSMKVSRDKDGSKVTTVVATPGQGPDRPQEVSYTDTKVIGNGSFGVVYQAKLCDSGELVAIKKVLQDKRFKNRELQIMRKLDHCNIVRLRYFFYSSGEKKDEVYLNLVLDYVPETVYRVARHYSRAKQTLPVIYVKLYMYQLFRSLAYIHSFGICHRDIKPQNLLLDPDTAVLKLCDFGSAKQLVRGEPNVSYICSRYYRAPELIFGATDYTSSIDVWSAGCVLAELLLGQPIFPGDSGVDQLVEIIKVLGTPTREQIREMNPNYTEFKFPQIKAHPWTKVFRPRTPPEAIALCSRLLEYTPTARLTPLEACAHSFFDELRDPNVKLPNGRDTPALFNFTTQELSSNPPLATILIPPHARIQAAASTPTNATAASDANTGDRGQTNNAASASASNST

[2] = tested on: Glycogen synthase kinase-3 (Sus scrofa); assay: Inhibition of pig GSK3alpha/beta
[3] = Inhibition of human recombinant CDK5/p25 expressed in Escherichia coli
SH-SY5Y = assay: Cytotoxicity against human SH-SY5Y cells after 48 hrs by MTS reduction assay; format: cell-based
[4] = Dissociation constant, pKa of the compound; format: physicochemical
[5] = Lipophilicity, log D of the compound; format: physicochemical; conditions: octanol/water
[6] = Solubility in water; format: physicochemical
Method in brief: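 Excess solid in double-distilled water was sonicated 5 min, then stirred overnight to equilibrium at 25 ± 0.1 °C and centrifuged. Supernatant absorbance was read at 515–518 nm and quantified against per-compound standard reference curves.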

Rat1 = assay: Effect on circadian rhythm in Pper2::Fluc transfected Rat1 cells assessed as shortening of period length at 10 uM; format: functional, cell-based; conditions: Rattus norvegicus
Method in brief: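 Rat-1 fibroblasts stably carrying PPer2::Fluc, grown to confluence, synchronized with 0.1 μM dexamethasone (1 h in Experimental, 2 h in legend), then moved to phenol-red-free assay medium with 0.1 mM luciferin. Compounds at 10 μM added before dish sealing and left continuously; DMSO solvent control. Luminescence recorded 4–5 days or more; period derived by regression analysis.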

[7] = target: T1, Glycogen synthase kinase-3; assay: Inhibition of GSK3-mediated beta-catenin phosphorylation in human SH-SY5Y cells in presence of MG132 by Western blot analysis

SMILES | IC50 [2] | IC50 [3] | pKa [4] | IC50 (SH-SY5Y; Homo sapiens, SH-SY5Y, 48 h) | logD [5] | solubility thermodynamic [6] | also measured
O=C1Nc2cc(Br)ccc2/C1=C1/Nc2ccccc2/C1=N\OCCN1CCN(CCO)CC1 | – | – | – | – | – | – | IC50 [1]: 0.7 µM
CN1CCN(CCO/N=C2/C(=C3/C(=O)Nc4cc(Br)ccc43)Nc3ccccc32)CC1 | 7 nM | 400 nM | – | – | – | – | –
O=C1Nc2cc(Br)ccc2/C1=C1/Nc2ccccc2/C1=N\OCCN1CCCC1 | 26 nM | 130 nM | – | – | – | – | IC50 (SH-SY5Y; sh-sy5y): 5.5 µM
CN1CCN(CCO/N=C2/C(=C3/C(=O)Nc4cc(Br)ccc43)Nc3ccccc32)CC1.Cl.Cl | 5 nM | 300 nM | 7.65 | 5.4 µM | 1.74 | 1500 µg/mL | –
Cl.Cl.O=C1Nc2cc(Br)ccc2/C1=C1/Nc2ccccc2/C1=N\OCCN1CCN(CCO)CC1 | – | – | 7.65 | – | 1.41 | 1140 µg/mL | –
O=C1Nc2cc(Br)ccc2/C1=C1/Nc2ccccc2/C1=N\OCC(O)CO (stereo unspecified) | 34 nM | 25 nM | – | 0.94 µM | – | – | –
CCN(CC)C(=O)O/N=C1/C(=C2/C(=O)Nc3cc(Br)ccc32)Nc2ccccc21 | 30 nM | 10000 nM | – | > 100 µM | – | – | –
CCN(CC)CCO/N=C1/C(=C2/C(=O)Nc3cc(Br)ccc32)Nc2ccccc21.Cl | 27 nM | 40 nM | 9.38 | > 100 µM | 1.19 | 192 µg/mL | –
Cl.O=C1Nc2cc(Br)ccc2/C1=C1/Nc2ccccc2/C1=N\OCCN(CCO)CCO | – | – | – | – | – | – | IC50 [1]: 0.32 µM
O=C1Nc2cc(Br)ccc2/C1=C1/Nc2ccccc2/C1=N\OCCN1CCN(CCOCCO)CC1 [listing 1 of 2 here] | 14 nM | 310 nM | – | – | – | – | IC50 [1]: 2.9 µM
Cl.O=C1Nc2cc(Br)ccc2/C1=C1/Nc2ccccc2/C1=N\OCCN1CCCC1 | 54 nM | 100 nM | 9.18 | 4.2 µM | 1.16 | 195 µg/mL | –
O=C1Nc2cc(Br)ccc2/C1=C1/Nc2ccccc2/C1=N\OCCN(CCO)CCO | – | – | – | 6.6 µM | – | – | –
COCCN1CCN(CCO/N=C2/C(=C3/C(=O)Nc4cc(Br)ccc43)Nc3ccccc32)CC1.Cl.Cl | 20 nM | 400 nM | 7.47 | > 100 µM | 1.9 | 570 µg/mL | –
O=C1Nc2cc(Br)ccc2/C1=C1/Nc2ccccc2/C1=N\OCCBr | 140 nM | > 10000 nM | – | > 100 µM | – | – | –
O=C1Nc2cc(Br)ccc2/C1=C1/Nc2ccccc2/C1=N\OCCN1CCN(CCOCCO)CC1 [listing 2 of 2 here] | – | – | – | – | – | – | Activity (Rat1): Active
CN(C)CCO/N=C1/C(=C2/C(=O)Nc3cc(Br)ccc32)Nc2ccccc21.Cl | – | – | 8.59 | – | 1.69 | 141 µg/mL | –
Cl.Cl.O=C1Nc2cc(Br)ccc2/C1=C1/Nc2ccccc2/C1=N\OCCN1CCN(CCOCCO)CC1 | 33 nM | 330 nM | 7.58 | 97.6 µM | 1.46 | 4250 µg/mL | –
COCCN1CCN(CCO/N=C2/C(=C3/C(=O)Nc4cc(Br)ccc43)Nc3ccccc32)CC1 | 11 nM | 500 nM | – | – | – | – | –
Cn1c(O)c(-c2[nH]c3ccccc3c2N=O)c2ccc(Br)cc21 | – | – | – | – | – | – | Activity [7]: inactive
Cl.Cl.O=C1Nc2cc(Br)ccc2/C1=C1/Nc2ccccc2/C1=N\OCCN1CCNCC1 | – | 180 nM | 8.85 | – | -0.87 | 1610 µg/mL | IC50 (SH-SY5Y; sh-sy5y): 5.9 µM; IC50 [1]: 0.22 µM
O=C1Nc2cc(Br)ccc2/C1=C1/Nc2ccccc2/C1=N\OCCO | – | > 10000 nM | – | > 100 µM | – | – | –
O=C1Nc2cc(Br)ccc2/C1=C1/Nc2ccccc2/C1=N\OCCN1CCNCC1 | – | – | – | – | – | – | IC50 (SH-SY5Y; sh-sy5y): 13.2 µM; IC50 [1]: 0.15 µM
CCN(CC)CCO/N=C1/C(=C2/C(=O)Nc3cc(Br)ccc32)Nc2ccccc21 | 35 nM | 20 nM | – | – | – | – | IC50 (SH-SY5Y; sh-sy5y): 78 µM
CN(CCO/N=C1/C(=C2/C(=O)Nc3cc(Br)ccc32)Nc2ccccc21)CC(O)CO (stereo unspecified) | 67 nM | 240 nM | – | 5.8 µM | – | – | –
